Key:
[1] = melting temperature; fluorescence melt of hairpins on a sequencing array, two-state fit, raised by 9.35 °C to match UV melts; details: sodium 0.088 M
Summary of the method: (§1)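 Library hairpins on a sequenced MiSeq flow cell carried annealed Cy3 and quencher oligos, and their Cy3 fluorescence was imaged in 50 mM Na-HEPES pH 8.0 with 25 mM NaCl, in 2.5 °C steps up to 60 °C. Signals were normalised to Cy3 before quenching and to control constructs. Melting temperature and folding enthalpy were obtained from bootstrapped two-state fits, combined by inverse-variance weighting across four replicates, and the fitted temperatures were then raised by 9.35 °C to match UV melts.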

[2] = folding enthalpy; higher = less favourable; fluorescence melt of hairpins on a sequencing array, two-state fit; details: sodium 0.088 M
Summary of the method: as §1

| Sequence | Tm [1] | folding enthalpy [2] |
| --- | --- | --- |
| GGTCGCGAAAGCGGGACC ((((((....)))..))) | 52.1 °C | -18.9 kcal/mol |
| GGTCGCGGAAACACGACC (((((.(....).))))) | 56.9 °C | -41 kcal/mol |
| GGTCGGGGAAACTCGGCC ((.((.(....).)).)) | 49.1 °C | -34 kcal/mol |
| GGTCGTGCGAAAGCAACC (((..(((....)))))) | 27.6 °C | -8.03 kcal/mol |
| GGTCGTGGAAACACAACC (((.(((....))).))) | 42.5 °C | -27.6 kcal/mol |
| GGTCGTGGAAACACGGCC ((.((((....)))).)) | 61.8 °C | -56.7 kcal/mol |
| GGTCGTGGAAACATGACC ((((.((....)).)))) | 56.5 °C | -34 kcal/mol |
| GGTCGTGGAAACGCGACC (((((.(....).))))) | 60 °C | -50.9 kcal/mol |
| GGTCTACGAAAGTAAACC (((.(((....))).))) | 39.3 °C | -26.2 kcal/mol |
| GGTCTAGCGAAAGCTACC (((..(((....)))))) | 31.2 °C | -10.1 kcal/mol |
| GGTCTCCCGAAAGGGACC (((..(((....)))))) | 41.2 °C | -12.4 kcal/mol |
| GGTCTCGAAAGAGACACC ((((((....)))..))) | 48.4 °C | -9.21 kcal/mol |
| GGTCTCGAAAGAGGCACC ((((((....)))..))) | 39.1 °C | -14.5 kcal/mol |
| GGTCTCGGAAACGAAACC (((.(((....))).))) | 39.2 °C | -27.5 kcal/mol |
| GGTCTCGGAAACGGGACC ((((.((....)).)))) | 57.5 °C | -44 kcal/mol |
| GGTCTCGGAAACGGGATC (.((.((....)).)).) | 39 °C | -28.8 kcal/mol |
| GGTCTGAAAAGACC (((((....))))) | 61.7 °C | -31.1 kcal/mol |
| GGTCTGGAAACAGACC ((((((....)))))) | 63.9 °C | -38 kcal/mol |
| GGTCTGGGAAACCAAACC (((.(((....))).))) | 35.1 °C | -29.9 kcal/mol |
| GGTCTGGGAAACCAGATC (.(((((....))))).) | 49.4 °C | -25.8 kcal/mol |
| GGTCTGGGAAACCGGACC ((((.((....)).)))) | 58.6 °C | -46.1 kcal/mol |
| GGTCTGTCGAAAGACACC (((..(((....)))))) | 30.5 °C | -11.4 kcal/mol |
| GGTCTTCGAAAGAAACC (((.(((....)))))) | 32.9 °C | -18.4 kcal/mol |

| Sequence | Tm [1] | folding enthalpy [2] |
| --- | --- | --- |
| GGTGAACGAAAGTTACC (((.(((....)))))) | 40.6 °C | -23.4 kcal/mol |
| GGTGAAGAAATTCACC ((((((....)))))) | 52.6 °C | -32.5 kcal/mol |
| GGTGACACGAAAGTGACC (((..(((....)))))) | 38.1 °C | -15.8 kcal/mol |
| GGTGACCGAAAGGTACC (((.(((....)))))) | 49 °C | -21.8 kcal/mol |
| GGTGACGAAAGTCAAACC ((((((....)))..))) | 46.3 °C | -17.4 kcal/mol |
| GGTGACGAAAGTCCACC ((((((....))).))) | 50.8 °C | -25.9 kcal/mol |
| GGTGACGAAAGTCCCACC ((((((....)))..))) | 43.4 °C | -12.9 kcal/mol |
| GGTGACGAAAGTCGCACC ((((((....)))..))) | 45.6 °C | -13.9 kcal/mol |
| GGTGACGGAAACATCACC (((((.(....).))))) | 43.7 °C | -33.1 kcal/mol |
| GGTGACGGAAACGTCGTC (..((((....))))..) | 42 °C | -13.9 kcal/mol |
| GGTGATCGAAAGATGACC (((.(((....))).))) | 47.9 °C | -33.4 kcal/mol |
| GGTGCAACGAAAGTTACC (((..(((....)))))) | 27.7 °C | -13.1 kcal/mol |
| GGTGCACCGAAAGGTACC (((..(((....)))))) | 37.6 °C | -11.6 kcal/mol |
| GGTGCACGAAAGTGACC (((.(((....)))))) | 49 °C | -17.4 kcal/mol |
| GGTGCACGAAAGTGTACC (((.(((....))).))) | 64.5 °C | -38 kcal/mol |
| GGTGCAGAAATGCACC ((((((....)))))) | 68 °C | -25.9 kcal/mol |
| GGTGCAGGAAACTGCGCC ((.((((....)))).)) | 65.3 °C | -34.3 kcal/mol |
| GGTGCAGGAAACTGTGCC ((..(((....)))..)) | 48.5 °C | -26.1 kcal/mol |
| GGTGCCCGAAAGGGTACC (((.(((....))).))) | 68.2 °C | -33.4 kcal/mol |
| GGTGCCGAAAGGCAACC ((((((....))).))) | 66.1 °C | -19.6 kcal/mol |
| GGTGCCGAAAGGCCAACC ((((((....)))..))) | 44.1 °C | -12.7 kcal/mol |
| GGTGCCGAAAGGCGAACC ((((((....)))..))) | 46.9 °C | -15 kcal/mol |
| GGTGCCGAAAGGCGCACC ((((((....)))..))) | 53.2 °C | -11 kcal/mol |

| Sequence | Tm [1] | folding enthalpy [2] |
| --- | --- | --- |
| GGTGCCGAAAGGCGGACC ((((((....)))..))) | 45.7 °C | -13.9 kcal/mol |
| GGTGCCGAAAGGCTAACC ((((((....)))..))) | 50.7 °C | -15.3 kcal/mol |
| GGTGCCGAAAGGCTACC ((((((....))).))) | 57.8 °C | -17.2 kcal/mol |
| GGTGCCGCGAAAGCGACC (((..(((....)))))) | 45.6 °C | -9.79 kcal/mol |
| GGTGCCGGAAACAGCACC (((((.(....).))))) | 53.5 °C | -46.2 kcal/mol |
| GGTGCCGGAAACGGCATC (.(((((....))))).) | 62.4 °C | -15.1 kcal/mol |
| GGTGCGCCGAAAGGCACC (((..(((....)))))) | 51.6 °C | -13.2 kcal/mol |
| GGTGCGGGAAACCGCGCC ((.((((....)))).)) | 68.7 °C | -31.3 kcal/mol |
| GGTGCGTCGAAAGACACC (((..(((....)))))) | 37.1 °C | -13 kcal/mol |
| GGTGCTACGAAAGTAACC (((..(((....)))))) | 29.1 °C | -13.5 kcal/mol |
| GGTGCTCGAAAGAGGACC (((.(((....))).))) | 59.7 °C | -47.6 kcal/mol |
| GGTGCTGGAAACAGCGCC ((.((((....)))).)) | 64.9 °C | -34.3 kcal/mol |
| GGTGGACCGAAAGGTACC (((..(((....)))))) | 45 °C | -13.4 kcal/mol |
| GGTGGACGAAAGTCTACC (((.(((....))).))) | 59 °C | -41.5 kcal/mol |
| GGTGGAGGAAACCCCACC (((((.(....).))))) | 51.1 °C | -43.6 kcal/mol |
| GGTGGAGGAAACTTCGCC ((.(.((....)).).)) | 37.7 °C | -28.2 kcal/mol |
| GGTGGCCCGAAAGGGACC (((..(((....)))))) | 52.2 °C | -12.7 kcal/mol |
| GGTGGCCGAAAGGCACC (((.(((....)))))) | 61.8 °C | -18.5 kcal/mol |
| GGTGGCGAAAGCCCTACC ((((((....)))..))) | 36.1 °C | -13.2 kcal/mol |
| GGTGGCGAAAGCCGCACC ((((((....)))..))) | 47.7 °C | -9.89 kcal/mol |
| GGTGGCGGAAACGCCATC (.(((((....))))).) | 59.9 °C | -16.4 kcal/mol |
| GGTGGCGGAAACGCCGTC (..((((....))))..) | 45.1 °C | -10.1 kcal/mol |
| GGTGGCTCGAAAGAGACC (((..(((....)))))) | 42 °C | -13.5 kcal/mol |

| Sequence | Tm [1] | folding enthalpy [2] |
| --- | --- | --- |
| GGTGGGCCGAAAGGCACC (((..(((....)))))) | 50.5 °C | -10.5 kcal/mol |
| GGTGGGGGAAACCCTGCC ((..(((....)))..)) | 47.8 °C | -27.9 kcal/mol |
| GGTGGGGGAAACCTCGCC ((.(.((....)).).)) | 45.6 °C | -30.8 kcal/mol |
| GGTGGTACGAAAGTAACC (((..(((....)))))) | 43.8 °C | -19 kcal/mol |
| GGTGGTCGAAAGACACC (((.(((....)))))) | 54.8 °C | -17.5 kcal/mol |
| GGTGGTCGAAAGACTACC (((.(((....))).))) | 57 °C | -43.2 kcal/mol |
| GGTGTACCGAAAGGTACC (((..(((....)))))) | 44.7 °C | -9.75 kcal/mol |
| GGTGTAGGAAACTGCACC ((((.((....)).)))) | 52.7 °C | -44.5 kcal/mol |
| GGTGTCCGAAAGGAACC (((.(((....)))))) | 48.3 °C | -19.8 kcal/mol |
| GGTGTCGAAAGACGCACC ((((((....)))..))) | 42.4 °C | -13.6 kcal/mol |
| GGTGTCGAAAGACGTACC ((((((....)))..))) | 41.9 °C | -19.3 kcal/mol |
| GGTGTCGAAAGACTACC ((((((....))).))) | 47.8 °C | -17.7 kcal/mol |
| GGTGTCGAAAGACTGACC ((((((....)))..))) | 40.5 °C | -18.4 kcal/mol |
| GGTGTCGGAAACGACGTC (..((((....))))..) | 36.8 °C | -12.3 kcal/mol |
| GGTGTCGGAAACGGCATC (.((.((....)).)).) | 44.4 °C | -26.1 kcal/mol |
| GGTGTGCGAAAGCAACC (((.(((....)))))) | 52.1 °C | -17 kcal/mol |
| GGTGTGCGAAAGCAGACC (((.(((....))).))) | 64.4 °C | -33.9 kcal/mol |
| GGTGTGGCGAAAGCCACC (((..(((....)))))) | 49 °C | -7.44 kcal/mol |
| GGTGTGGGAAACCATACC (((.(((....))).))) | 50.8 °C | -33.5 kcal/mol |
| GGTGTGGGAAACCGTACC (((..((....))..))) | 36.8 °C | -24.1 kcal/mol |
| GGTGTTACGAAAGTAACC (((..(((....)))))) | 45.2 °C | -13.8 kcal/mol |
| GGTGTTCCGAAAGGAACC (((..(((....)))))) | 47.7 °C | -9.16 kcal/mol |
